According to ChEMBL document CHEMBL1137560, “Synthesis and monoamine oxidase inhibitory activity of new pyridazine-, pyrimidine- and 1,2,4-triazine-containing tricyclic derivatives” (J Med Chem, 2007):

Key:
[1] = molecular target: T1, Amine oxidase [flavin-containing] A (Rattus norvegicus, UniProt P21396); assay: Inhibition of MAOA in rat brain mitochondria at 50 uM
T1 sequence (P21396 whole entry): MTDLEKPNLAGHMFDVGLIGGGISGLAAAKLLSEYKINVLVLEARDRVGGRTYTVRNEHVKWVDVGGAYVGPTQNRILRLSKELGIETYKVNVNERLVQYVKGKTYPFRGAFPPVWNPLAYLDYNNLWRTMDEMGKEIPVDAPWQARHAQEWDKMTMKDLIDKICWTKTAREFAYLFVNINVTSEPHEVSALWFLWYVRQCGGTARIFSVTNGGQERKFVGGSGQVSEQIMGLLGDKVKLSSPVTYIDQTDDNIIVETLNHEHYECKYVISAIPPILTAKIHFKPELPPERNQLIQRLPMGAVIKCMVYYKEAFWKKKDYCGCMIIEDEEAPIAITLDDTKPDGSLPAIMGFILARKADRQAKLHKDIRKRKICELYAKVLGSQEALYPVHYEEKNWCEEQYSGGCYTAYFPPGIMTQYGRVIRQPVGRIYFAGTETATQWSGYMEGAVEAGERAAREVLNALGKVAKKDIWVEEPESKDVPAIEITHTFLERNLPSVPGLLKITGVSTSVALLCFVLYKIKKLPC

[2] = molecular target: T2, Amine oxidase [flavin-containing] B (Rattus norvegicus, UniProt P19643); assay: Inhibition of MAOB in rat brain mitochondria
T2 sequence (P19643 whole entry): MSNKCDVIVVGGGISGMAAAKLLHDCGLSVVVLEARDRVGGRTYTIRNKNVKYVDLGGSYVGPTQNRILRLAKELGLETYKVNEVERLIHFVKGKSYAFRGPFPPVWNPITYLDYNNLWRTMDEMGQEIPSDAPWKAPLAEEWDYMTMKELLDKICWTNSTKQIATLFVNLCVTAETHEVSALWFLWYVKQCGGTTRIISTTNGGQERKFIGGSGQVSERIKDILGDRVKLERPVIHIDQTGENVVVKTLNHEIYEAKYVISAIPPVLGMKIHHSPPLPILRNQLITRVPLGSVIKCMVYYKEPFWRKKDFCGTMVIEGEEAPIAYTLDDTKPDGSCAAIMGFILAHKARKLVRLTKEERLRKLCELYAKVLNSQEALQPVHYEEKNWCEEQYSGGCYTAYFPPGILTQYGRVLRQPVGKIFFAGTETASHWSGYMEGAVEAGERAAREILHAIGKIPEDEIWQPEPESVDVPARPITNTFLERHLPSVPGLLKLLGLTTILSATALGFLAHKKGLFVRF
Summary of the method: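 MAO-B measured in rat brain mitochondrial suspension after 5 min preincubation with clorgyline. Incubations at pH 7.40 (isotonic phosphate/KCl) and 37 °C, 5% DMSO cosolvent. Kynuramine 60 µM (its KM); 4-hydroxyquinoline formation read continuously at 314 nm. Highest concentration 100 µM; IC50 derived by hyperbolic equation fit.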

[3] = molecular target: T2, Amine oxidase [flavin-containing] B; assay: Inhibition of MAOB in rat brain mitochondria at 1 uM
[4] = molecular target: T1, Amine oxidase [flavin-containing] A; assay: Inhibition of MAOA in rat brain mitochondria at 1 uM
[5] = molecular target: T2, Amine oxidase [flavin-containing] B; assay: Inhibition of MAOB in rat brain mitochondria at 50 uM
[6] = molecular target: T1, Amine oxidase [flavin-containing] A; assay: Inhibition of MAOA in rat brain mitochondria
Summary of the method: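 Rat brain mitochondrial suspension, isotonic Na2HPO4/KH2PO4–KCl buffer, pH 7.40, 37 °C, with 5% DMSO cosolvent. Preincubated 5 min with selegiline to isolate MAO-A. Continuous spectrophotometric assay: 90 µM kynuramine (its KM) oxidized to 4-hydroxyquinoline, followed at 314 nm. Top concentration tested 100 µM; IC50 calculated from a hyperbolic equation.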

[7] = molecular target: T1, Amine oxidase [flavin-containing] A; assay: Inhibition of MAOA in rat brain mitochondria at 10 uM
[8] = molecular target: T2, Amine oxidase [flavin-containing] B; assay: Inhibition of MAOB in rat brain mitochondria at 20 uM
[9] = molecular target: T2, Amine oxidase [flavin-containing] B; assay: Inhibition of MAOB in rat brain mitochondria at 10 uM
[10] = molecular target: T2, Amine oxidase [flavin-containing] B; assay: Inhibition of MAOB in rat brain mitochondria at 25 uM
Summary of the method: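 Rat brain mitochondrial suspension, pre-treated 5 min with clorgyline to isolate MAO-B. Kynuramine substrate at 60 µM (its KM) in isotonic Na2HPO4/KH2PO4/KCl buffer, pH 7.40, 37 °C, with 5% DMSO cosolvent. 4-Hydroxyquinoline formation followed continuously at 314 nm. Percent inhibition taken at the compound's maximum solubility; means ± SEM of three experiments, each run in duplicate.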

| IC50 [2] [µM] | IC50 [6] [µM] | inhibition at 10 µM [7] [%] | SMILES | also measured |
| --- | --- | --- | --- | --- |
| 34 | 21.6 | – | O=C1c2ccccc2-c2ncnc(-c3ccccc3)c21 | – |
| – | 18 | – | c1ccc(-c2ncc3c(n2)-c2ccccc2C3)cc1 | inhibition at 20 µM [8]: 37% |
| > 100 | 30.8 | – | O=C(c1ccccc1)c1cnncc1-c1ccc(Cl)cc1 | – |
| 13 | 16.7 | – | c1ccc(-c2ncc3c(n2)Cc2ccccc2-3)cc1 | – |
| 6.31 | – | 21 | O=C1c2ccccc2-c2nc(-c3ccccc3)nnc21 | – |

The remaining lines, values behind:

| SMILES | IC50 [2] [µM] | IC50 [6] [µM] | inhibition at 10 µM [7] [%] | also measured |
| --- | --- | --- | --- | --- |
| O=C1c2ccccc2-c2nn(-c3ccccc3)c(=O)cc21 | 38 | – | – | inhibition at 50 µM [1]: 46% |
| O=C1c2ccccc2-c2cnc(-c3cccc([N+](=O)[O-])c3)nc21 | – | – | – | inhibition at 1 µM [3]: 12%; inhibition at 1 µM [4]: 5% |
| c1ccc2c(c1)nnc1c3ccccc3[nH]c21 | – | 29.7 | – | inhibition at 50 µM [5]: 29% |
| O=C1c2ccccc2-c2nnc(COc3ccccc3)cc21 | 2.51 | – | 0 | – |
| O=C1c2ccccc2-c2nnc(OCc3ccccc3)cc21 | 55 | > 100 | – | – |
| O=C1c2ccccc2-c2nnc(COc3ccc(F)cc3)cc21 | 1.9 | – | 12 | – |
| O=C1c2ccccc2-c2nnc(COc3ccc(C(F)(F)F)cc3)cc21 | – | – | 0 | inhibition at 10 µM [9]: 48% |
| Nc1cccc(-c2nnc3c(n2)-c2ccccc2C3=O)c1 | – | – | 12 | inhibition at 10 µM [9]: 17% |
| O=C1c2ccccc2-c2nc(-c3cccc([N+](=O)[O-])c3)nnc21 | 0.08 | – | 23 | – |
| Cc1ncc2c(n1)C(=O)c1ccccc1-2 | 9.4 | 47.1 | – | – |
| c1ccc2c(c1)CCc1c-2[nH]c2ccccc12 | – | 12 | – | inhibition at 25 µM [10]: 38% |
| O=C1c2ccccc2-c2nnc(-c3cccc([N+](=O)[O-])c3)nc21 | 0.912 | – | 3 | – |
